Measured values from ChEMBL document CHEMBL1154676, “Synthetic mRNA splicing modulator compounds with in vivo antitumor activity” (J Med Chem, 2009).

Key:
[1] = tested on: NCI-H522; assay: Growth inhibition of human NCI-H522 cells by sulforhodamine B assay; type: functional
[2] = Cytotoxicity against HFF/tert2 after 72 hrs by XTT assay; parameters: species or system Homo sapiens
How it was run: (§1)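 Cells grown at 37 °C, 5% CO2; HFF in DMEM with 10% FBS, PrEC in prostate epithelial growth medium. Adherent lines seeded overnight, suspension lines same day; compounds diluted from DMSO stocks into media at various final concentrations, 72 h exposure. XTT reagent added 4 h, absorbance 490 nm (reference 690 nm). Growth as % of vehicle; IC50 from sigmoidal dose-response fit; mean ± SEM, three independent experiments.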

[3] = tested on: Mus musculus; assay: Toxicity in NOD/SCID mouse assessed as albumin level at 5 to 50 mg/kg, iv and po for 5 days; type: organism-based; parameters: dose 5-50 mg/kg, route oral; details: in vivo, 120 h
[4] = tested on: Mus musculus; assay: Toxicity in NOD/SCID mouse assessed as change in alkaline phosphatase level at 5 to 50 mg/kg, iv and po for 5 days; type: organism-based; parameters: dose 5-50 mg/kg, route oral; details: in vivo, 120 h
[5] = Cytotoxicity against human Rh41 cells after 72 hrs by XTT assay; type: functional, cell-based; details: Rh41, 72 h; how it was run: as §1
[6] = tested on: SF-539; assay: Growth inhibition of human SF539 cells by sulforhodamine B assay; type: functional
[7] = tested on: Mus musculus; assay: Toxicity in NOD/SCID mouse assessed as anemia at 5 to 50 mg/kg, iv and po for 5 days; type: organism-based; parameters: dose 5-50 mg/kg, route oral; details: in vivo, 120 h
[8] = tested on: Mus musculus; assay: Toxicity in NOD/SCID mouse assessed as globulin level at 5 to 50 mg/kg, […] for 5 days; type: organism-based; parameters: dose 5-50 mg/kg; details: in vivo, po, 120 h
[9] = tested on: Mus musculus; assay: Toxicity in NOD/SCID mouse assessed as amylase level at 5 to 50 mg/kg, iv and po for 5 days; type: organism-based; parameters: dose 5-50 mg/kg, route oral; details: in vivo, 120 h
[10] = Cytotoxicity against human JeKo1 cells after 72 hrs by XTT assay; type: functional, cell-based; details: JeKo-1, 72 h; how it was run: as §1
[11] = tested on: M14; assay: Growth inhibition of human M14 cells by sulforhodamine B assay; type: functional
[12] = Cytotoxicity against human Rh30 cells after 72 hrs by XTT assay; type: functional, cell-based; details: SJRH30, 72 h; how it was run: as §1
[13] = tested on: Mus musculus; assay: Toxicity in NOD/SCID mouse assessed as glucose at 5 to 50 mg/kg, […] for 5 days; type: organism-based; parameters: dose 5-50 mg/kg; details: in vivo, po, 120 h
[14] = tested on: MIA PaCa-2; assay: Cytotoxicity against human MIAPaCa2 cells after 72 hrs by XTT assay; type: functional, cell-based; details: MIA PaCa-2, 72 h; how it was run: as §1
[15] = tested on: SK-MEL-28; assay: Growth inhibition of human SK-MEL-28 cells by sulforhodamine B assay; type: functional
[16] = tested on: HOP-92; assay: Growth inhibition of human HOP92 cells by sulforhodamine B assay; type: functional
[17] = Growth inhibition of human […] cells by sulforhodamine B assay; type: functional
[18] = tested on: MOLT-4; assay: Cytotoxicity against human MOLT4 cells after 72 hrs by XTT assay; type: functional, cell-based; details: MOLT-4, 72 h; how it was run: as §1
[19] = tested on: Mus musculus; assay: Toxicity in NOD/SCID mouse assessed as total bilirubin level at 5 to 50 mg/kg, iv and po for 5 days; type: organism-based; parameters: dose 5-50 mg/kg, route oral; details: in vivo, 120 h
[20] = tested on: MCF7; assay: Growth inhibition of human MCF7 cells by sulforhodamine B assay; type: functional
[21] = tested on: TK-10; assay: Growth inhibition of human TK10 cells by sulforhodamine B assay; type: functional
[22] = tested on: NCI-H226; assay: Growth inhibition of human NCI-H226 cells by sulforhodamine B assay; type: functional
[23] = tested on: HCT-116; assay: Growth inhibition of human HCT116 cells by sulforhodamine B assay; type: functional
[24] = read-out: Log10GI50 (converted)
[25] = read-out: Log10LC50 (converted)

In the case of `CC(/C=C/[C@@H]1C[C@]2(CO2)CC(C)(C)O1)=C\C[C@H]1CC[C@@H](NC(=O)/C=C\[C@H](C)OC(=O)C(C)C)CC1`, the GI50 [1, 24] is reported as 0.316 µM, the CC50 [1, 25] is reported as 5.37 µM and the TGI ([1]; read-out: Log10TGI (converted)) is reported as > 100 µM. For the same compound, the IC50 [2] was 9.69 µM, the Activity [3] was “Non-toxic” and the Activity [4] was “Non-toxic”. The IC50 [5] was 0.55 µM, the GI50 [6, 24] was 0.372 µM and the CC50 [6, 25] was > 100 µM. For the same compound, the TGI ([6]; read-out: Log10TGI (converted)) was 18.6 µM, the Activity [7] was “Non-toxic” and the Activity [8] was “Non-toxic”. The Activity [9] was “Non-toxic”, the IC50 [10] was 0.12 µM and the GI50 [11, 24] was 0.229 µM. The CC50 [11, 25] was > 100 µM, the TGI ([11]; read-out: Log10TGI (converted)) was 13.8 µM and the IC50 [12] was 0.69 µM. For the same compound, the Activity [13] was “Non-toxic”, the IC50 [14] was 1.2 µM and the GI50 [15, 24] was 0.324 µM. For the same compound, the CC50 [15, 25] was > 100 µM, the TGI ([15]; read-out: Log10TGI (converted)) was 6.46 µM and the GI50 [16, 24] was 0.575 µM. For the same compound, the CC50 [16, 25] was > 100 µM, the TGI ([16]; read-out: Log10TGI (converted)) was > 100 µM and the GI50 [17, 24] was 0.427 µM. The CC50 [17, 25] was > 100 µM, the TGI ([17]; read-out: Log10TGI (converted)) was 4.68 µM and the IC50 [18] was 0.08 µM. The Activity [19] was “Non-toxic”, the GI50 [20, 24] was 0.0251 µM and the CC50 [20, 25] was > 100 µM. The TGI ([20]; read-out: Log10TGI (converted)) was 13.8 µM, the GI50 [21, 24] was 0.457 µM and the CC50 [21, 25] was > 100 µM. For the same compound, the TGI ([21]; read-out: Log10TGI (converted)) was 7.94 µM, the GI50 [22, 24] was 2.45 µM and the CC50 [22, 25] was > 100 µM. The TGI ([22]; read-out: Log10TGI (converted)) was > 100 µM, the GI50 [23, 24] was 0.0708 µM and the CC50 [23, 25] was > 100 µM. The TGI ([23]; read-out: Log10TGI (converted)) was > 100 µM.
